Laboratory results from ChEMBL document CHEMBL1134518, “5-(Tryptophyl)amino-1,3-dioxoperhydropyrido[1,2-c]pyrimidine-based potent and selective CCK(1)receptor antagonists: structure-activity relationship studies on the substituent at N2-position” (J Med Chem, 2001).

Key:
[1] = molecular target: T1, Gastrin/cholecystokinin type B receptor (Rattus norvegicus, UniProt P30553); experiment: Inhibition of [3H]pCCK-8 specific binding cholecystokinin type B receptor in rat cerebral cortex membranes; assay type: cell membranes, Membrane
T1 sequence (P30553 whole entry): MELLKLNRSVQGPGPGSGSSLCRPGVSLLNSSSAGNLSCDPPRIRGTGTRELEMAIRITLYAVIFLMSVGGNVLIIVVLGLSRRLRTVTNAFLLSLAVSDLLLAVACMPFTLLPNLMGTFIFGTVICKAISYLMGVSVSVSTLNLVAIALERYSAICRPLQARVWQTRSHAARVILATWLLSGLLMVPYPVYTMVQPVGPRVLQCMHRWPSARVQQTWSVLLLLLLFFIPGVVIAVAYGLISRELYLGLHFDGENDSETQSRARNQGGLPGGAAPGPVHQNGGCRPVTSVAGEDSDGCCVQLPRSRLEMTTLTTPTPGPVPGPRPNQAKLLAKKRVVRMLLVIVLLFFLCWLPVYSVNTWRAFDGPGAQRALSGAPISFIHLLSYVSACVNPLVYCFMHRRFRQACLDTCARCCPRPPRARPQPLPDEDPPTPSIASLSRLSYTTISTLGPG
How it was run: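 Rat brain cortex homogenized in 50 mM Tris-HCl pH 7.4 with 5 mM MgCl2, centrifuged twice at 100 000g, 35 min, 4 °C. Membranes (0.45 mg protein/tube) incubated with 1 nM [3H]pCCK-8 plus bacitracin 0.2 mg/mL, 60 min, 25 °C. Seven test concentrations in triplicate, at least three experiments.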

Rattus norvegicus = species on record: Rattus norvegicus; experiment: Inhibition of amylase release stimulated by CCK-8 (0.1 nM) in dispersed pancreatic acini; assay type: functional
How it was run: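 Pancreatic acini prepared by collagenase digestion (two 6 min incubations, 37 °C). Acini were suspended in theophylline/BSA-containing buffer and incubated 30 min, 37 °C, under O2 with 0.1 nM CCK-8 and increasing compound concentrations. Released amylase was measured as a percentage of acinar content. IC50 came from linear regression of % inhibition. Three to six experiments in duplicate.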

[2] = molecular target: T2, Cholecystokinin receptor type A (Rattus norvegicus, UniProt P30551); experiment: Inhibition of [3H]pCCK-8 specific binding to cholecystokinin type A receptor in rat pancreas
T2 sequence (P30551 whole entry): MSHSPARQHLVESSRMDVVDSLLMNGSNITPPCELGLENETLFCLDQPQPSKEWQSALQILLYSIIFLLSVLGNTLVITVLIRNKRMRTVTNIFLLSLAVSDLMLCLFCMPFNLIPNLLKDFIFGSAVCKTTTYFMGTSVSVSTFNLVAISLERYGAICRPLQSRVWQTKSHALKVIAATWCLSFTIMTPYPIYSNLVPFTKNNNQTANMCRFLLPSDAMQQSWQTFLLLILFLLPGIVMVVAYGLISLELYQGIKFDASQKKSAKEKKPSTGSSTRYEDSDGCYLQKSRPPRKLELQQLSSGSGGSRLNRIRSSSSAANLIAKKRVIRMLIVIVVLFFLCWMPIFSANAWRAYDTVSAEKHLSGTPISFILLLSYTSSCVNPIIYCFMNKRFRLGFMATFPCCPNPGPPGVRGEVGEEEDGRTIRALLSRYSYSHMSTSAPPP
How it was run: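 Rat pancreas homogenized in Pipes-HCl pH 6.5 with 30 mM MgCl2, centrifuged twice at 50 000g, 10 min, 4 °C. Membranes (0.2 mg protein/tube) incubated with 0.5 nM [3H]pCCK-8, 30 mM MgCl2, bacitracin and SBTI (0.2 mg/mL each), 120 min, 25 °C. Seven test concentrations in triplicate, at least three experiments.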

| SMILES | IC50 [1] | IC50 (Rattus norvegicus) | IC50 [2] |
| --- | --- | --- | --- |
| CC(C)(C)OC(=O)N[C@@H](Cc1c[nH]c2ccccc12)C(=O)N[C@@H]1CCCN2C(=O)N(c3ccc([N+](=O)[O-])cc3)C(=O)C[C@@H]12 | > 10000 nM | 64 nM | 12 nM |
| CC(C)(C)OC(=O)N[C@@H](Cc1c[nH]c2ccccc12)C(=O)N[C@@H]1CCCN2C(=O)N(c3cccc([N+](=O)[O-])c3)C(=O)C[C@@H]12 | > 10000 nM | 49.5 nM | 44 nM |
| C[C@@H](c1ccccc1)N1C(=O)C[C@@H]2[C@@H](NC(=O)[C@H](Cc3c[nH]c4ccccc34)NC(=O)OC(C)(C)C)CCCN2C1=O | > 10000 nM |  | > 1000 nM |
| CN(C)c1ccc(N2C(=O)C[C@@H]3[C@@H](NC(=O)[C@H](Cc4c[nH]c5ccccc45)NC(=O)OC(C)(C)C)CCCN3C2=O)cc1 | 2320 nM |  | > 1000 nM |
| CN(C)c1ccc(N2C(=O)C[C@H]3[C@H](NC(=O)[C@H](Cc4c[nH]c5ccccc45)NC(=O)OC(C)(C)C)CCCN3C2=O)cc1 | > 10000 nM | 39.8 nM | 4.3 nM |
| COC(=O)C(Cc1ccccc1)N1C(=O)CC2C(NC(=O)[C@H](Cc3c[nH]c4ccccc34)NC(=O)OC(C)(C)C)CCCN2C1=O (stereo not given in full) | > 10000 nM |  | > 1000 nM |
| CC(C)(C)OC(=O)N[C@@H](Cc1c[nH]c2ccccc12)C(=O)N[C@@H]1CCCN2C(=O)N(Cc3ccccc3)C(=O)C[C@@H]12 [IQM-95333] | > 10000 nM |  |  |
| CC(C)(C)OC(=O)N[C@@H](Cc1c[nH]c2ccccc12)C(=O)N[C@H]1CCCN2C(=O)N(Cc3ccccc3)C(=O)C[C@H]12 | 6150 nM |  | 22.7 nM |
| CCOC(=O)[C@H](Cc1ccccc1)N1C(=O)C[C@H]2[C@H](NC(=O)[C@H](Cc3c[nH]c4ccccc34)NC(=O)OC(C)(C)C)CCCN2C1=O | > 10000 nM |  | > 1000 nM |
| CC(C)(C)OC(=O)N[C@@H](Cc1c[nH]c2ccccc12)C(=O)N[C@H]1CCCN2C(=O)N(c3ccccc3)C(=O)C[C@H]12 | > 10000 nM | > 1000 nM | 628 nM |
| CC(C)(C)OC(=O)N[C@@H](Cc1c[nH]c2ccccc12)C(=O)N[C@H]1CCCN2C(=O)N(c3ccncc3)C(=O)C[C@H]12 (relative stereo) | > 10000 nM |  | 386 nM |
| COc1ccc(N2C(=O)CC3C(NC(=O)[C@H](Cc4c[nH]c5ccccc45)NC(=O)OC(C)(C)C)CCCN3C2=O)cc1 (stereo not given in full) | > 10000 nM | 38.1 nM | 15.9 nM |
| CC(C)(C)OC(=O)N[C@H](Cc1c[nH]c2ccccc12)C(=O)N[C@@H]1CCCN2C(=O)N(c3cccc4ccccc34)C(=O)C[C@@H]12 | > 10000 nM | 93 nM | 15.4 nM |
| CN(C)c1cccc(N2C(=O)C[C@H]3[C@H](NC(=O)[C@H](Cc4c[nH]c5ccccc45)NC(=O)OC(C)(C)C)CCCN3C2=O)c1 | > 10000 nM |  | 50.8 nM |
| CC(C)(C)OC(=O)N[C@@H](Cc1c[nH]c2ccccc12)C(=O)N[C@H]1CCCN2C(=O)N(c3cccc4ccccc34)C(=O)C[C@H]12 | > 10000 nM |  | > 1000 nM |
| CC(C)(C)OC(=O)N[C@H](Cc1c[nH]c2ccccc12)C(=O)N[C@H]1CCCN2C(=O)N(c3cccc4ccccc34)C(=O)C[C@H]12 | > 10000 nM |  | > 1000 nM |
| Cc1cccc(N2C(=O)C[C@H]3[C@H](NC(=O)[C@H](Cc4c[nH]c5ccccc45)NC(=O)OC(C)(C)C)CCCN3C2=O)c1 | > 10000 nM | 10 nM | 3.98 nM |
| Cc1ccccc1N1C(=O)C[C@H]2[C@H](NC(=O)[C@H](Cc3c[nH]c4ccccc34)NC(=O)OC(C)(C)C)CCCN2C1=O | > 10000 nM | 1.89 nM | 0.97 nM |
| CC(C)(C)OC(=O)N[C@@H](Cc1c[nH]c2ccccc12)C(=O)N[C@H]1CCCN2C(=O)N(c3cccc([N+](=O)[O-])c3)C(=O)C[C@H]12 | > 10000 nM |  | > 1000 nM |
| C[C@H](c1ccccc1)N1C(=O)C[C@H]2[C@H](NC(=O)[C@H](Cc3c[nH]c4ccccc34)NC(=O)OC(C)(C)C)CCCN2C1=O | > 10000 nM | 12.6 nM | 15 nM |

| SMILES | IC50 [1] | IC50 (Rattus norvegicus) | IC50 [2] |
| --- | --- | --- | --- |
| CC(C)(C)OC(=O)N[C@@H](Cc1c[nH]c2ccccc12)C(=O)NC1CCCN2C(=O)N(c3cccc(O)c3)C(=O)CC12 (stereo not given in full) | > 10000 nM |  | > 1000 nM |
| CN1C(=O)C[C@@H]2[C@@H](NC(=O)[C@H](Cc3c[nH]c4ccccc34)NC(=O)OC(C)(C)C)CCCN2C1=O | > 10000 nM |  |  |
| CC(C)(C)OC(=O)N[C@@H](Cc1c[nH]c2ccccc12)C(=O)NC1CCCN2C(=O)N(c3cccc(C(=O)O)c3)C(=O)CC12 (stereo not given in full) | > 10000 nM |  | > 1000 nM |
| CC(C)(C)OC(=O)N[C@@H](Cc1c[nH]c2ccccc12)C(=O)N[C@@H]1CCCN2C(=O)N(C3CCCCC3)C(=O)C[C@@H]12 | > 10000 nM | 3 nM | 0.6 nM |
| CC(C)(C)OC(=O)N[C@@H](Cc1c[nH]c2ccccc12)C(=O)N[C@@H]1CCCN2C(=O)N(c3ccccc3)C(=O)C[C@@H]12 | > 10000 nM | 3.5 nM | 1.18 nM |
| CN(C)c1cccc(N2C(=O)C[C@@H]3[C@@H](NC(=O)[C@H](Cc4c[nH]c5ccccc45)NC(=O)OC(C)(C)C)CCCN3C2=O)c1 | > 10000 nM |  | > 1000 nM |
| CC(C)(C)OC(=O)N[C@@H](Cc1c[nH]c2ccccc12)C(=O)NC1CCCN2C(=O)N(C(Cc3ccccc3)C(=O)O)C(=O)CC12 (stereo not given in full) | > 10000 nM |  | > 1000 nM |
| CCOC(=O)[C@H](Cc1ccccc1)N1C(=O)C[C@@H]2[C@@H](NC(=O)[C@H](Cc3c[nH]c4ccccc34)NC(=O)OC(C)(C)C)CCCN2C1=O | > 10000 nM |  | > 1000 nM |
| Cc1cccc(N2C(=O)C[C@@H]3[C@@H](NC(=O)[C@H](Cc4c[nH]c5ccccc45)NC(=O)OC(C)(C)C)CCCN3C2=O)c1 | 1320 nM |  | 100 nM |
| Cc1ccc(N2C(=O)C[C@@H]3[C@@H](NC(=O)[C@H](Cc4c[nH]c5ccccc45)NC(=O)OC(C)(C)C)CCCN3C2=O)cc1 | 2320 nM |  | 200 nM |
| CC(=O)Oc1cccc(N2C(=O)C[C@H]3[C@H](NC(=O)[C@H](Cc4c[nH]c5ccccc45)NC(=O)OC(C)(C)C)CCCN3C2=O)c1 | > 10000 nM |  | 70.3 nM |
| CC(C)(C)OC(=O)N[C@@H](Cc1c[nH]c2ccccc12)C(=O)N[C@@H]1CCCN2C(=O)N(c3cccc4ccccc34)C(=O)C[C@@H]12 | > 10000 nM | 0.73 nM | 0.59 nM |
| CSCC[C@H](NC(=O)[C@H](Cc1ccc(O)cc1)NC(=O)[C@@H](N)CC(=O)O)C(=O)NCC(=O)N[C@@H](Cc1c[nH]c2ccccc12)C(=O)N[C@@H](CCSC)C(=O)N[C@@H](CC(=O)O)C(=O)N[C@@H](Cc1ccccc1)C(N)=O |  |  | 1.04 nM |
| Cc1ccc(N2C(=O)C[C@H]3[C@H](NC(=O)[C@H](Cc4c[nH]c5ccccc45)NC(=O)OC(C)(C)C)CCCN3C2=O)cc1 | > 10000 nM | 16.6 nM | 2.9 nM |
| CC(C)(C)OC(=O)N[C@@H](Cc1c[nH]c2ccccc12)C(=O)N[C@H]1CCCN2C(=O)N(C3CCCCC3)C(=O)C[C@H]12 | 7160 nM | 287 nM | 165 nM |
| Cc1ccccc1N1C(=O)C[C@@H]2[C@@H](NC(=O)[C@H](Cc3c[nH]c4ccccc34)NC(=O)OC(C)(C)C)CCCN2C1=O | > 10000 nM |  | > 1000 nM |
| CC(C)(C)OC(=O)N[C@@H](Cc1c[nH]c2ccccc12)C(=O)N[C@H]1CCCN2C(=O)N(c3ccc([N+](=O)[O-])cc3)C(=O)C[C@H]12 | > 10000 nM |  | > 1000 nM |
| C[C@H](c1ccccc1)N1C(=O)C[C@@H]2[C@@H](NC(=O)[C@H](Cc3c[nH]c4ccccc34)NC(=O)OC(C)(C)C)CCCN2C1=O | > 10000 nM |  | > 1000 nM |
| C[C@@H](c1ccccc1)N1C(=O)C[C@H]2[C@H](NC(=O)[C@H](Cc3c[nH]c4ccccc34)NC(=O)OC(C)(C)C)CCCN2C1=O | > 10000 nM | 112 nM | 6.89 nM |
